ChEMBL document CHEMBL4321880 (J Med Chem, 2020)

How the values were obtained:
Cytochrome P450 2C8 = molecular target: T1, Cytochrome P450 2C8 (Homo sapiens, UniProt P10632); assay: Inhibition of CYP2C8 in human liver microsomes assessed as formation of desethylamodiaquine at 1.85 uM using amodiaquine as substrate incubated for 10 mins in presence of NADPH by LC-MS/MS analysis; assay type: ADME
T1 sequence (P10632 whole entry): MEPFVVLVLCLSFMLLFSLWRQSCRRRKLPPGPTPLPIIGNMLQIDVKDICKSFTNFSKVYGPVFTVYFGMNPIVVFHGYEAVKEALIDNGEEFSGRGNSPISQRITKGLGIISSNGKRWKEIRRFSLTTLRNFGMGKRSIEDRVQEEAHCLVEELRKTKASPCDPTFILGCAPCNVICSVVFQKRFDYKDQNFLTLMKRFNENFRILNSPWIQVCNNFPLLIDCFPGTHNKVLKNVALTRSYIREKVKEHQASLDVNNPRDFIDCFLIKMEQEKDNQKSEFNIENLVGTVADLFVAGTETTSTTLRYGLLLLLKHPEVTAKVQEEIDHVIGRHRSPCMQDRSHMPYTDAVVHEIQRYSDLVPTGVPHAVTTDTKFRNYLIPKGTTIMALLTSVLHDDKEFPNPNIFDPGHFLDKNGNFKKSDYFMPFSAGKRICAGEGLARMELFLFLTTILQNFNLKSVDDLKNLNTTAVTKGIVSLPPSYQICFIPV
How it was run: (§1)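 Pooled human liver microsomes with 2 mM NADPH in 100 mM KPO4 pH 7.4, 5 mM MgCl2, 37 °C, technical triplicate, final DMSO 0.2%. Probe (substrate, level, protein, time): 1A2 tacrine 5 μM, 0.2 mg/mL, 10 min; 2B6 bupropion 100 μM, 0.25 mg/mL, 10 min; 2C8 amodiaquine 5 μM, 0.25 mg/mL, 10 min; 2C9 tolbutamide 100 μM, 0.5 mg/mL, 15 min; 2C19 mephenytoin 100 μM, 0.25 mg/mL, 60 min; 2D6 dextromethorphan 5 μM, 0.5 mg/mL, 10 min; 3A4 midazolam 2.5 μM or testosterone 50 μM, 0.25 mg/mL, 10 min. Methanol quench, metabolites measured by LC-MS/MS.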

Cytochrome P450 3A4 [1] = molecular target: T2, Cytochrome P450 3A4 (Homo sapiens, UniProt P08684); assay: Inhibition of CYP3A4 in human liver microsomes assessed as formation of 6-beta-hydroxytestosterone at 1.85 uM using testosterone as substrate incubated for 10 mins in presence of NADPH by LC-MS/MS analysis; assay type: ADME; how it was run: as §1
Cytochrome P450 2B6 = molecular target: T3, Cytochrome P450 2B6 (Homo sapiens, UniProt P20813); assay: Inhibition of CYP2B6 in human liver microsomes assessed as formation of hydroxybupropion at 1.85 uM using bupropion as substrate incubated for 10 mins in presence of NADPH by LC-MS/MS analysis; assay type: ADME; how it was run: as §1
T3 sequence (P20813 whole entry): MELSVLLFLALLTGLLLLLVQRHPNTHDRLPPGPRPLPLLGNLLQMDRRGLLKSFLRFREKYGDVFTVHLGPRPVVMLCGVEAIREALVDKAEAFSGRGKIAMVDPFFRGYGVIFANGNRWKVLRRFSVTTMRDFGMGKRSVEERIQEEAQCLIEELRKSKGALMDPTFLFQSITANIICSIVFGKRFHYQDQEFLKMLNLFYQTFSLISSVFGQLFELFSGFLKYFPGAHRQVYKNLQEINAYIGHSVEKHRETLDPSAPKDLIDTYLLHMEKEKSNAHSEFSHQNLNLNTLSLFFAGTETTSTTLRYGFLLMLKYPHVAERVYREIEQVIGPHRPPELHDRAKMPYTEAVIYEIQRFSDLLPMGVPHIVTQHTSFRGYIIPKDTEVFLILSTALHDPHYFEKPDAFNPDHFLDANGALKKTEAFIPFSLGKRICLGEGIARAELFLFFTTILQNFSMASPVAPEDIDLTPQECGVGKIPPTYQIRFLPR

CYP3A5 = CYP3A5 (Homo sapiens, UniProt P20815); assay: Inhibition of human recombinant CYP3A5 expressed in supersomes assessed as decrease in formation of D-luciferin at 1.89 uM using luciferin-IPA as substrate incubated for 10 mins in presence of NADPH by P450-Glo luminescence assay relative to control; details: probe luciferin-IPA
Cytochrome P450 3A5 [2] = molecular target: T4, Cytochrome P450 3A5 (Homo sapiens, UniProt P20815); assay: Binding affinity to heme in His-tagged CYP3A5 (unknown origin) expressed in Escherichia coli DH5alpha assessed as formation of five-coordinate ferric heme iron by measuring type 1 Soret shift from 417 nm (low spin) to 395 nm (high spin) by UV-vis spectrophotometric titration analysis
How it was run: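 Purified recombinant His-tagged CYP3A5 titrated with successive ligand additions until heme absorbance stopped changing. The ligand-free spectrum was subtracted to give difference spectra. Peak-minus-trough values were plotted against ligand concentration and fitted to a binding equation for Kd. Wavelength pairs: ΔA 386–418 nm for the type I shift; ΔA 432–410 nm for the type II shift.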

ASPC1 [3] = assay: Cytotoxicity against CRISPR/Cas9-mediated CYP3A5 knock-out and doxycycline-induced CYP3A4 overexpressing human AsPC1 cells assessed as cell growth; assay type: ADME, cell-based
How it was run: (§2)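 Cells seeded at 10,000/well. Dox-inducible lines were induced with 100 ng/mL doxycycline, then treated 24 h later with compound at 16 two-fold dilutions (0.0003–10 μM) plus 5 μM midazolam, in 0.66% DMSO final, for 24 h. Phase-contrast confluence imaging followed. Values were normalized to six 0.66% DMSO replicates and fitted with a three-parameter log(inhibitor) vs response curve.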

Cytochrome P450 3A4 [4] = molecular target: T2, Cytochrome P450 3A4; assay: (§3) Inhibition of CYP3A4 in CRISPR/Cas9-mediated CYP3A5 knock-out and doxycycline-induced CYP3A4 overexpressing human AsPC1 cells assessed as decrease in 1-hydroxymidazolam formation using midazolam as substrate pretreated with doxycycline for 24 hrs followed by incubation with compound for 24 hrs by LC-MS/MS analysis; assay type: ADME, cell-based
How it was run: (§4)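 AsPC-1 CYP3A5−/− cells with Dox-inducible CYP3A4, 10,000 cells/well, induced with 100 ng/mL doxycycline. Quenched with acetonitrile containing warfarin internal standard. 1-Hydroxymidazolam measured by LC-MS/MS and normalized to DMSO control (100%).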

Cytochrome P450 1A2 = molecular target: T5, Cytochrome P450 1A2 (Homo sapiens, UniProt P05177); assay: Inhibition of CYP1A2 in human liver microsomes assessed as formation of hydroxytacrine at 1.85 uM using tacrine as substrate incubated for 10 mins in presence of NADPH by LC-MS/MS analysis; assay type: ADME; how it was run: as §1
T5 sequence (P05177 whole entry): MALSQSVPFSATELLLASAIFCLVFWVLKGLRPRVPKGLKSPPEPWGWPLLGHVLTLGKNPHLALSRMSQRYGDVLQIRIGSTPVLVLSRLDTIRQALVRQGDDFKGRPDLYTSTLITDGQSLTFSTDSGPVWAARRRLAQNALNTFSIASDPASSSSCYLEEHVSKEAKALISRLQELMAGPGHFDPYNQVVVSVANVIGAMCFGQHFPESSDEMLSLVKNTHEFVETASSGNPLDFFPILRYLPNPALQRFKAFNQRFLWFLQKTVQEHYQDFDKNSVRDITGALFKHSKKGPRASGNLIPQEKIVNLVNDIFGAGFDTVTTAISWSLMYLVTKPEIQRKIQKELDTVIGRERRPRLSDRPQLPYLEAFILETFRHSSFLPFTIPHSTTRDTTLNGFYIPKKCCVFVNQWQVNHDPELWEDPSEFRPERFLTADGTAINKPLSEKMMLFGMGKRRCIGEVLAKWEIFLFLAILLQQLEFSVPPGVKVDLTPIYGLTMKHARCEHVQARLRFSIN

Cytochrome P450 3A5 [5] = molecular target: T4, Cytochrome P450 3A5; assay: Binding affinity to His-tagged CYP3A5 (unknown origin) expressed in Escherichia coli DH5alpha assessed as five-coordinate HS ferric heme iron state formation with displacement of distal water ligand by EPR spectroscopy
How it was run: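 Continuous-wave X-band EPR of purified recombinant enzyme, alone and in complex with ligand. Spectra were compared against the ligand-free form.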

ASPC1 [6] = assay: Cytotoxicity against CRISPR/Cas9-mediated CYP3A5 knock-out human AsPC1 cells assessed as cell growth; assay type: ADME, cell-based; how it was run: as §2
Cytochrome P450 3A4 [7] = molecular target: T2, Cytochrome P450 3A4; assay: as §3, with “Induction” for “Inhibition”, “increase” for “decrease”, “compound at higher concentrations” for “compound”; assay type: ADME, cell-based; details: aspc1, 24 h
How it was run: as §4, with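 “doxycycline. 24 h later given compound (16-point 1:2 series, 0.0003–10 μM) plus 5 μM midazolam, final DMSO 0.66%, for 24 h.” for “doxycycline.”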

Cytochrome P450 3A4 [8] = molecular target: T2, Cytochrome P450 3A4; assay: Binding affinity to His-tagged CYP3A4 (unknown origin) expressed in Escherichia coli DH5alpha assessed as retention of axial water ligand with ligand free LS with no new HS formation by EPR spectroscopy; assay type: ADME; details: buffer
How it was run: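 Continuous-wave X-band EPR of the purified recombinant ligand-free enzyme and of its ligand complex. Ferric heme spin state (LS vs HS) assigned from g-values.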

Cytochrome P450 2D6 = Cytochrome P450 2D6 (Homo sapiens, UniProt P10635); assay: Inhibition of CYP2D6 in human liver microsomes at 1.85 uM using dextromethorphan as substrate incubated for 10 mins in presence of NADPH by LC-MS/MS analysis; assay type: ADME; how it was run: as §1
Chain of Cytochrome P450 2D6 (P10635 whole entry): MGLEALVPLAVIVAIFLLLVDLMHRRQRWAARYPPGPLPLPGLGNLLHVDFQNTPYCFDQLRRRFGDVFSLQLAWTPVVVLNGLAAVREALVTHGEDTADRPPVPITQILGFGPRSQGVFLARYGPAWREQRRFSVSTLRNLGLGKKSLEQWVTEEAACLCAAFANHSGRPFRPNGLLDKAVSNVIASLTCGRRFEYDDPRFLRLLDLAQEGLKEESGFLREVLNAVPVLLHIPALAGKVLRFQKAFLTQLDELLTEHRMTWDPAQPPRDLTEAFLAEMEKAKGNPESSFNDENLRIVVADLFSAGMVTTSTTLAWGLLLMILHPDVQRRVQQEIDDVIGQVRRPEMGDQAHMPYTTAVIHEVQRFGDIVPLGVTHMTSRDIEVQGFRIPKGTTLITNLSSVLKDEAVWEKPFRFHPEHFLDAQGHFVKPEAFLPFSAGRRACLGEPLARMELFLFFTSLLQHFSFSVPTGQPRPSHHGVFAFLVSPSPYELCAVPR

T2 sequence (P08684 whole entry): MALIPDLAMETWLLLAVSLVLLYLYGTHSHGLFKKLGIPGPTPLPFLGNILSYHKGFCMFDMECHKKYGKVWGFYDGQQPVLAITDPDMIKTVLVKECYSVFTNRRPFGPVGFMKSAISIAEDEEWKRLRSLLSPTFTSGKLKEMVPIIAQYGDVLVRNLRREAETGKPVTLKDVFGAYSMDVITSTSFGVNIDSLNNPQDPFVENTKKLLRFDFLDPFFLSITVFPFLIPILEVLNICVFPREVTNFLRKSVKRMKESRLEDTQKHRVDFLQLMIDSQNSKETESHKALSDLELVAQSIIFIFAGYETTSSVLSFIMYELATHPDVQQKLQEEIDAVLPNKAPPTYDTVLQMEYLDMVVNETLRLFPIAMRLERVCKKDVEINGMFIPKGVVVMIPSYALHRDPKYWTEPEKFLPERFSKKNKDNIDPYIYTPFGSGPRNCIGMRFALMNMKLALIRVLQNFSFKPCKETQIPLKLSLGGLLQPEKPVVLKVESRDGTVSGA
T4 sequence (P20815 whole entry): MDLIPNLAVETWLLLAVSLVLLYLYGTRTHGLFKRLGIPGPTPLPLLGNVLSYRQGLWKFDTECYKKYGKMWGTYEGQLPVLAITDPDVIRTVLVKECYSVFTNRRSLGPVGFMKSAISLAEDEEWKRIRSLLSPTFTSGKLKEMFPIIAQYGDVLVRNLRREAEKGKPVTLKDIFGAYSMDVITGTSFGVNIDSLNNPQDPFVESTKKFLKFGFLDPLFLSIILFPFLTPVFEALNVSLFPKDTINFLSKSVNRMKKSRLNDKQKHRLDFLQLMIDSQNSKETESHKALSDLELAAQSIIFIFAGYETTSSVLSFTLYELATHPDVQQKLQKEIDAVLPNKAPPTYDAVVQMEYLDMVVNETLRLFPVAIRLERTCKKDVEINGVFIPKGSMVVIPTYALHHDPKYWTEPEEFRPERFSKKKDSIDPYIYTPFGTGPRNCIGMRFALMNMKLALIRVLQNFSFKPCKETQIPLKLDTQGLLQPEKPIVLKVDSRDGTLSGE
Chain of CYP3A5 (P20815 whole entry): as above

CCC(=O)O[C@]1(C(=O)CCl)[C@@H](C)C[C@H]2[C@@H]3CCC4=CC(=O)C=C[C@]4(C)[C@@]3(F)[C@@H](O)C[C@@]21C [CLOBETASOL PROPIONATE]
inhibition (INH) (Cytochrome P450 2C8): Not Active
inhibition (INH) (Cytochrome P450 3A4 [1]): Not Active
inhibition (INH) (Cytochrome P450 2B6): Not Active
inhibition at 10 min, 1.89 µM (CYP3A5): 90%
Activity (Cytochrome P450 3A5 [2]): Active
Activity (ASPC1 [3]): Non-Toxic
IC50 (Cytochrome P450 3A4 [4]): Not Active
inhibition (INH) (Cytochrome P450 1A2): Not Active
Activity (Cytochrome P450 3A5 [5]): Active
Activity (ASPC1 [6]): Non-Toxic
Activity (Cytochrome P450 3A4 [7]): Active
Activity (Cytochrome P450 3A4 [8]): Not Active
inhibition (INH) (Cytochrome P450 2D6): Not Active
